Assay results: ChEMBL document CHEMBL4715734, “Discovery of the Potent and Selective M1 PAM-Agonist N-[(3R,4S)-3-Hydroxytetrahydro-2H-pyran-4-yl]-5-methyl-4-[4-(1,3-thiazol-4-yl)benzyl]pyridine-2-carboxamide (PF-06767832): Evaluation of Efficacy and Cholinergic Side Effects” (J Med Chem, 2016)
Values after ≈ are worked out from the molar mass of the structure shown. Active and inactive are the calls of the source. The calls are words filed in the database; no cut-off is given here.

How the values were obtained:
[1] = target: T1, Muscarinic acetylcholine receptor M1 (Homo sapiens) (UniProt P11229); test: Binding affinity to muscarinic M1 receptor (unknown origin) assessed as recruitment of beta-arrestin by measuring binding constant by Path Hunter assay; type: cell-based; settings: CHO, filed as positive allosteric modulator
T1 sequence (whole entry): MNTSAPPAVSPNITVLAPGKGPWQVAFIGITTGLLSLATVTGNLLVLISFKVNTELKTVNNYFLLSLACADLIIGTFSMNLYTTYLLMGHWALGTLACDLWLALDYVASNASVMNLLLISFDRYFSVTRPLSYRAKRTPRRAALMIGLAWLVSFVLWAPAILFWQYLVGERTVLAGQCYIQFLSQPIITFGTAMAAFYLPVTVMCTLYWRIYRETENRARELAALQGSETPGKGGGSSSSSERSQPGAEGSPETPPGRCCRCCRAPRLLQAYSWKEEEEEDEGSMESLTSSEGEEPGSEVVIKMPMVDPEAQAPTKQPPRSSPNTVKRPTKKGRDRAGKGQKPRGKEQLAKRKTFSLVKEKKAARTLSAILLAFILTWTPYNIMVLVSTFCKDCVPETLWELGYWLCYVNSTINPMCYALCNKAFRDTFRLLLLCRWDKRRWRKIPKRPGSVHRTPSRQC

[2] = Ratio of AUC in dog brain to fAUC in dog plasma; type: ADME, cell-free, Canis lupus familiaris; settings: in vivo
[3] = Clearance in dog at 0.1 mg/kg, iv administered as single bolus dose; type: ADME, organism-based, Canis lupus familiaris; settings: in vivo
[4] = target: T2, Muscarinic acetylcholine receptor M2 (Homo sapiens, UniProt P08172); test: Positive allosteric modulation of muscarinic M2 receptor (unknown origin) assessed as increase in ACh-induced displacement of [3H]-NMS from M2 receptor
T2 sequence (P08172 whole entry): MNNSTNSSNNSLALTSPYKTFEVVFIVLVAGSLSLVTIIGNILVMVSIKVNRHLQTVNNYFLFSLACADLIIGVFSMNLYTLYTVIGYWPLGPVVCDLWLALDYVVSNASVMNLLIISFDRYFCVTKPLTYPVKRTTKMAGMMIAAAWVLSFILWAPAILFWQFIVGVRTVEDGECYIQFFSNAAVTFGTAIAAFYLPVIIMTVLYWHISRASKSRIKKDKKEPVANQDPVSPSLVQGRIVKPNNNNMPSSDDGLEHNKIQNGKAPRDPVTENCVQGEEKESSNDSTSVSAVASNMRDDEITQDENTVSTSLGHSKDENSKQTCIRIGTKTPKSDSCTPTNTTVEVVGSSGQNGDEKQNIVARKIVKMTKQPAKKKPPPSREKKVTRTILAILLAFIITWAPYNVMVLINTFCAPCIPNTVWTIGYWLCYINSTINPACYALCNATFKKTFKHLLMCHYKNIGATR
Summary of the method: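 Cell lines expressing M2 or M3 were used for [3H]NMS binding. Inhibition of binding by ACh was measured in the presence of fixed compound concentrations of 10, 3, 1, 0.3, 0.1 and 0 µM.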

[5] = Unbound brain concentration in […] in Sprague-Dawley rat model at 1 mg/kg, sc measured after 1.67 hrs; type: ADME, organism-based; settings: in vivo
Summary of the method: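 Randomly selected animals (N=2/dose) at the end of the rat PPI study, T = 1.67 h. Dosed subcutaneously as a suspension in 0.5% methylcellulose in water. Plasma and brain concentrations were averaged.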

[6] = target: T3, Muscarinic acetylcholine receptor M1 (Homo sapiens, UniProt P11229); test: Positive allosteric modulation of muscarinic M1 receptor (unknown origin) expressed in CHO cells assessed as increase in Ach-induced accumulation of inositol phosphate accumulation measured after 30 mins by HTRF assay; type: functional, cell-based
T3 sequence (P11229 whole entry): T1 sequence (whole entry)

[7] = Fraction unbound in rat brain; type: ADME, cell-free
[8] = target: T3, Muscarinic acetylcholine receptor M1; test: Positive allosteric modulation of muscarinic M1 receptor (unknown origin) assessed as increase in Ach-induced recruitment of beta-arrestin by Path Hunter assay; type: cell-based, CHO
[9] = target: T2, Muscarinic acetylcholine receptor M2; test: Agonist activity at human recombinant muscarinic M2 receptor stably expressed in HEK cells assessed as increase in cAMP accumulation up to 10 uM measured after 10 mins by GloSensor cAMP Assay; type: cell-based
[10] = In vivo positive allosteric modulation of muscarinic M1 receptor in CD1 mouse assessed as increase in ACh-induced IP-1 levels in […] tissue at 1 mg/kg, sc measured after 2 hrs by HTRF assay relative to baseline; type: functional
Summary of the method: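 Given sc as a solution in 5/15/80 DMSO/Solutol/water. Striatal IP1 was read 2 h after dosing and expressed as fold increase over baseline. Compound levels were measured in striatal tissue at 2 h (N=5/dose). Each animal's fold increase was plotted against its unbound brain concentration.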

Rattus norvegicus = test: Reversal of amphetamine-induced prepulse inhibition in Sprague-Dawley rat at 1 mg/kg, sc administered 30 min before testing followed by administration of amphetamine 15 mins prior to testing; type: functional, organism-based
Summary of the method: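 In rats with amphetamine-disrupted prepulse inhibition, the compound was dosed sc as a suspension in 0.5% methylcellulose in water. Startle reflex and PPI alone were also assessed, and the analysis used the collapsed data set. Plasma and brain levels were taken from randomly chosen animals (N=2/dose) at the end of the study (1.67 h).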

[11] = Fraction unbound in Beagle dog plasma; type: ADME, Canis lupus familiaris
Mus musculus = test: In vivo positive allosteric modulation of muscarinic M1 receptor in CD-1 mouse assessed as increase in ACh-induced IP-1 levels in […] tissue administered subcutaneously measured after 2 hrs by HTRF assay; type: functional, organism-based
Summary of the method: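 Mice were dosed subcutaneously with a solution in 5/15/80 DMSO/Solutol/water across a 0.1–10 mg/kg dose series. IP1 accumulation in striatum was measured over a 2 h treatment and expressed as fold increase over baseline for each animal. Compound levels were measured in striatal tissue at 2 h (N=5/dose), and unbound brain concentration was derived from these.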

[12] = Ratio of fAUC in monkey brain to plasma; type: ADME, cell-free, Macaca mulatta; settings: rhesus monkey, brain and plasma; read-out: Ratio AUC
[13] = Toxicity in dog assessed as convulsion at 45 mg/kg, po using spray-dried dispersion formulation measured after 45 mins; type: organism-based, Canis lupus familiaris; settings: in vivo, 0.75 h
Summary of the method: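 Dogs received single escalating oral doses as a spray-dried dispersion (10% drug loading with HPMCAS-M). The dispersion was suspended in 0.5 wt% methylcellulose/0.5 wt% HPMCAS in 20 mM tris buffer, pH 7.4. One dog per sex per dose was used, and clinical signs were recorded.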

[14] = Toxicity in dog assessed as salivation at 15 mg/kg, po using spray-dried dispersion formulation; type: organism-based, Canis lupus familiaris; settings: in vivo
[15] = Unbound brain concentration in CD-1 mouse at 10 mg/kg, sc measured after 2 hrs by LC-MS/MS analysis; type: ADME, organism-based; settings: in vivo
[16] = target: T3, Muscarinic acetylcholine receptor M1; test: Agonist activity at muscarinic M1 receptor (unknown origin) expressed in CHO cells assessed as accumulation of inositol phosphate measured after 30 mins by HTRF assay; type: functional, cell-based
[17] = Unbound brain concentration in scopolamine-induced Wistar rat model at 0.32 mg/kg, po measured after 1 hr; type: ADME, organism-based; settings: in vivo
[18] = fAUC (0 to 24 hrs) in dog at 3 mg/kg, po using spray-dried dispersion formulation; type: ADME, organism-based, Canis lupus familiaris; settings: in vivo
[19] = Intrinsic clearance in human liver microsome; type: ADME; settings: liver microsomes, read-out: CLH
[20] = Thermodynamic solubility of compound at pH 6.5; type: physicochemical; settings: buffer, read-out: Therm_solubility
[21] = Toxicity in po dosed dog assessed as NOAEL using spray-dried dispersion formulation; type: organism-based, Canis lupus familiaris; settings: in vivo

- Kb [1]: 5000 nM
- Ratio AUC [2]: 0.6
- clearance [3]: 2.73 mL/min/kg
- Activity [4]: Not Active
- Drug uptake(free) [5]: 17.4 nM
- EC50 [6]: 447 nM
- Fu [7]: 4%
- EC50 [8]: 365 nM
- Activity [9]: Not Active
- Fu [11]: 8.1%
- Kp uu [12]: 0.51
- Drug uptake(free) [15]: 195 nM
- EC50 [16]: ≥ 9200 nM
- Drug uptake(free) [17]: 1.3 nM
- fAUC [18]: 5.242 µM·h
- CLint scaled [19]: < 8 mL/min/kg
- solubility thermodynamic [20]: 2.7 µg/mL (≈ 6.59 µM)
Structure (SMILES): Cc1cnc(C(=O)N[C@H]2CCOC[C@@H]2O)cc1Cc1ccc(-c2cscn2)cc1
- fold change (FC) [10]: 2
- Activity (Rattus norvegicus): Active
- Activity (Mus musculus): Dose-dependent effect
- Activity [13]: Toxic
- Activity [14]: Toxic
- NOAEL [21]: 5 mg/kg
